Assays:
[1] = biological target: Glycogen synthase kinase-3 (Sus scrofa, UniProt B2LUN4+I6LNT8); test: Inhibition of pig brain GSK-3alpka/beta using YRRAAVPPSPSLSRHSSPHQSpEDEEE as substrate after 30 mins by scintillation counting analysis in presence of [gamma-33P]ATP
[2] = biological target: T1, Casein kinase I isoform alpha (Sus scrofa, UniProt O19175); test: Inhibition of pig brain CK1 using RRKHAAIGpSAYSITA as substrate after 30 mins by scintillation counting analysis in presence of [gamma-33P]ATP
T1 sequence (O19175 whole entry): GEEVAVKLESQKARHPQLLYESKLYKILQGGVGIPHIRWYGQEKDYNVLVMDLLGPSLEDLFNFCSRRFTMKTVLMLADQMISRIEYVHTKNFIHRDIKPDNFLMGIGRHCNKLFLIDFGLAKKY

[3] = biological target: Dual specificity tyrosine-phosphorylation-regulated kinase 1A (Rattus norvegicus, UniProt Q63470); test: Inhibition of rat recombinant DYRK1A expressed in Escherichia coli using myelin basic protein as substrate after 30 mins by scintillation counting analysis in presence of [gamma-33P]ATP
[4] = biological target: Cyclin-dependent kinase 5/CDK5 activator 1 (Homo sapiens, UniProt Q00535); test: Inhibition of human recombinant CDK5/p25 after 30 mins by scintillation counting analysis in presence of [gamma-33P]ATP; assay type: protein-complex assay
Sequence of Cyclin-dependent kinase 5/CDK5 activator 1 (Q00535 whole entry): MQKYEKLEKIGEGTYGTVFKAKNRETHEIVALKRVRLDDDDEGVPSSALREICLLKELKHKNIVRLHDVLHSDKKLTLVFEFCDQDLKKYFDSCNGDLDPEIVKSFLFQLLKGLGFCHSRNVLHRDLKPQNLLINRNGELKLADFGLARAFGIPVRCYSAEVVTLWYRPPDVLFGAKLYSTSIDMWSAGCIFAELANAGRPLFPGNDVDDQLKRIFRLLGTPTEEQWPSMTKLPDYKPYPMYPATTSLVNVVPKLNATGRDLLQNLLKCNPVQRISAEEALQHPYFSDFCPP
Sequence of Cyclin-dependent kinase 5/CDK5 activator 1 (Q15078 whole entry, further chain): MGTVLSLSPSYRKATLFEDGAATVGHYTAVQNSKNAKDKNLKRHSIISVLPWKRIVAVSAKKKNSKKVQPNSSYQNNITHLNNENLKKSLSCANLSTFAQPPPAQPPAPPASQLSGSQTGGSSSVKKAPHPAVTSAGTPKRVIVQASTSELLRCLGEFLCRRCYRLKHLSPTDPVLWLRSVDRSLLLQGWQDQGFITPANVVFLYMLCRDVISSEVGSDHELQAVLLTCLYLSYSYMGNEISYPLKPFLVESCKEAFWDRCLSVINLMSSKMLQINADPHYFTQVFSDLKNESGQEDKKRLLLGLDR

HCT-116 = test: Cytotoxicity against human HCT116 cells after 48 hrs by MTT assay; assay type: functional, cell-based; settings: HCT-116, 48 h
Outline: (§1)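 Run in triplicate, with the mean reported; the IC50 for each cell line comes from non-linear regression with a 95% confidence interval.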

OVCAR-8 = test: Cytotoxicity against human OVCAR8 cells after 48 hrs by MTT assay; assay type: functional, cell-based; settings: OVCAR-8, 48 h; outline: as §1
HL-60 = test: Cytotoxicity against human HL60 cells after 48 hrs by MTT assay; assay type: functional, cell-based; settings: HL-60, 48 h; outline: as §1
SF-295 = test: Cytotoxicity against human SF295 cells after 48 hrs by MTT assay; assay type: functional, cell-based; settings: SF-295, 48 h; outline: as §1

CC(C)C(=O)Nc1n[nH]c(=O)c2ccccc12 showed an IC50 [1] greater than 10 µM, an IC50 [2] greater than 10 µM and an IC50 [3] greater than 10 µM. For the same molecule, the IC50 [4] was greater than 10 µM.
With Nc1n[nH]c(=O)c2ccccc12 the IC50 (HCT-116) was 12.7 µM, the IC50 [1] was greater than 10 µM and the IC50 (OVCAR-8) was 11.8 µM. The IC50 (HL-60) was 8.87 µM, the IC50 [2] was greater than 10 µM and the IC50 (SF-295) was 6.06 µM. It also gave an IC50 [3] of 4.1 µM and an IC50 [4] greater than 10 µM.
O=C(Nc1n[nH]c(=O)c2ccccc12)c1ccccc1 gave an IC50 [1] greater than 10 µM, an IC50 [2] greater than 10 µM and an IC50 [3] greater than 10 µM. The IC50 [4] was greater than 10 µM.
In the case of O=c1cc(-c2ccccc2)c(NCCN2CCCCC2)n[nH]1, the IC50 [1] is reported as greater than 10 µM, the IC50 [2] is reported as greater than 10 µM and the IC50 [3] is reported as greater than 10 µM. It also gave an IC50 [4] greater than 10 µM.
Molecule CN1CCC(Nc2cc(-c3ccccc3)c(=O)[nH]n2)CC1 has an IC50 [1] greater than 10 µM, an IC50 [2] greater than 10 µM and an IC50 [3] greater than 10 µM. For the same molecule, the IC50 [4] was greater than 10 µM.
Molecule CCCNc1n[nH]c(=O)c2ccccc12 has an IC50 [1] greater than 10 µM, an IC50 [2] greater than 10 µM and an IC50 [3] greater than 10 µM. It also gave an IC50 [4] greater than 10 µM.
In the case of O=c1[nH]nc(NCCN2CCCCC2)c2ccccc12, the IC50 [1] is reported as greater than 10 µM, the IC50 [2] is reported as greater than 10 µM and the IC50 [3] is reported as greater than 10 µM. It also gave an IC50 [4] greater than 10 µM.
In the case of CC(=O)Nc1n[nH]c(=O)cc1-c1ccccc1, the IC50 [1] is reported as greater than 10 µM, the IC50 [2] is reported as greater than 10 µM and the IC50 [3] is reported as greater than 10 µM. It also gave an IC50 [4] greater than 10 µM.
Molecule Nc1n[nH]c(=O)cc1-c1ccccc1 has an IC50 [1] greater than 10 µM, an IC50 [2] greater than 10 µM and an IC50 [3] greater than 10 µM. It also gave an IC50 [4] greater than 10 µM.
In the case of CC(=O)Nc1cc(-c2ccccc2)c(=O)[nH]n1, the IC50 (HCT-116) is reported as 15.4 µM, the IC50 [1] is reported as 2.2 µM and the IC50 (OVCAR-8) is reported as 14 µM. The IC50 (HL-60) was 11.6 µM, the IC50 [2] was greater than 10 µM and the IC50 (SF-295) was 7.66 µM. For the same molecule, the IC50 [3] was 10 µM and the IC50 [4] was greater than 10 µM.
Work on Nc1cc(-c2ccccc2)c(=O)[nH]n1 yielded an IC50 (HCT-116) of 4.4 µM, an IC50 [1] of 8.1 µM and an IC50 (OVCAR-8) of 4.86 µM. The IC50 (HL-60) was 3.64 µM, the IC50 [2] was greater than 10 µM and the IC50 (SF-295) was 5.71 µM. The IC50 [3] was 6 µM and the IC50 [4] was greater than 10 µM.
O=C(Nc1cc(-c2ccccc2)c(Cl)nn1)c1ccccc1 showed an IC50 [1] greater than 10 µM, an IC50 [2] greater than 10 µM and an IC50 [3] greater than 10 µM. It also gave an IC50 [4] greater than 10 µM.
O=C(Nc1cc(-c2ccccc2)c(=O)[nH]n1)c1ccccc1 gave an IC50 [1] greater than 10 µM, an IC50 [2] greater than 10 µM and an IC50 [3] greater than 10 µM. The IC50 [4] was greater than 10 µM.
Molecule CCCCCC(=O)N(C(=O)CCCCC)c1nnc(Cl)c2ccccc12 has an IC50 [1] greater than 10 µM, an IC50 [2] greater than 10 µM and an IC50 [3] greater than 10 µM. For the same molecule, the IC50 [4] was greater than 10 µM.
With O=C(Cc1ccccc1)N(C(=O)Cc1ccccc1)c1nnc(Cl)c2ccccc12 the IC50 [1] was greater than 10 µM, the IC50 [2] was greater than 10 µM and the IC50 [3] was greater than 10 µM. The IC50 [4] was greater than 10 µM.
Molecule O=C(Cc1ccccc1)Nc1nnc(Cl)c2ccccc12 has an IC50 [1] greater than 10 µM, an IC50 [2] greater than 10 µM and an IC50 [3] greater than 10 µM. It also gave an IC50 [4] greater than 10 µM.
Work on CC(=O)N(C(C)=O)c1n[nH]c(=O)c2ccccc12 yielded an IC50 [1] greater than 10 µM, an IC50 [2] greater than 10 µM and an IC50 [3] greater than 10 µM. It also gave an IC50 [4] greater than 10 µM.
Work on CC(C)C(=O)N(C(=O)C(C)C)c1n[nH]c(=O)c2ccccc12 yielded an IC50 [1] greater than 10 µM, an IC50 [2] greater than 10 µM and an IC50 [3] greater than 10 µM. The IC50 [4] was greater than 10 µM.
Molecule O=C(Cc1ccccc1)Nc1n[nH]c(=O)c2ccccc12 has an IC50 [1] greater than 10 µM, an IC50 [2] greater than 10 µM and an IC50 [3] greater than 10 µM. The IC50 [4] was greater than 10 µM.
In the case of CC(=O)Nc1n[nH]c(=O)c2ccccc12, the IC50 [1] is reported as greater than 10 µM, the IC50 [2] is reported as greater than 10 µM and the IC50 [3] is reported as greater than 10 µM. It also gave an IC50 [4] greater than 10 µM.
O=c1[nH]nc(NCc2ccccc2)cc1-c1ccccc1 was tested, and the IC50 [1] was greater than 10 µM, the IC50 [2] was greater than 10 µM and the IC50 [3] was greater than 10 µM. For the same molecule, the IC50 [4] was greater than 10 µM.
With O=c1cc(-c2ccccc2)c(NCc2ccccc2)n[nH]1 the IC50 [1] was greater than 10 µM, the IC50 [2] was greater than 10 µM and the IC50 [3] was greater than 10 µM. For the same molecule, the IC50 [4] was greater than 10 µM.
CCCNc1cc(-c2ccccc2)c(=O)[nH]n1 gave an IC50 [1] greater than 10 µM, an IC50 [2] greater than 10 µM and an IC50 [3] greater than 10 µM. The IC50 [4] was greater than 10 µM.
For CCCNc1n[nH]c(=O)cc1-c1ccccc1, the IC50 [1] was greater than 10 µM, the IC50 [2] was greater than 10 µM and the IC50 [3] was greater than 10 µM. For the same molecule, the IC50 [4] was greater than 10 µM.
O=c1[nH]nc(NCCN2CCCCC2)cc1-c1ccccc1 gave an IC50 [1] greater than 10 µM, an IC50 [2] greater than 10 µM and an IC50 [3] greater than 10 µM. The IC50 [4] was greater than 10 µM.

— ChEMBL document CHEMBL2346615, “Design, synthesis, and molecular modelling of pyridazinone and phthalazinone derivatives as protein kinases inhibitors” (Bioorg Med Chem Lett, 2013)
